The source made the active and inactive calls. No cut-off for these calls is given here.
Key:
[1] = system: MDA-MB-468; test: Induction of apoptosis in human MDA-MB-468 cells expressing p53 R273H mutant assessed increase in number of Annexin-V stained cells at 6 to 12 uM incubated for 24 hrs by AnnexinV-FITC and PI staining based flow cytometry; assay type: functional, cell-based; settings: dose 6-12 µM
Outline: (§1)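 24 h treatment, DMSO control. Cells scraped, washed in PBS, then given fluorochrome-conjugated Annexin V for 15 min at RT in the dark, followed by PI (0.1 µg/ml) in binding buffer. Read by flow cytometry on LSRFortessa. Annexin V-positive cells expressed relative to the DMSO control.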

[2] = Octanol-water partition coefficient, logP of the compound by HPLC-MS analysis; assay type: physicochemical; settings: 18 h
Outline: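 Compound (10 µL of 10 mM DMSO stock) added to 0.5 mL octanol plus 0.5 mL sodium phosphate buffer pH 7.4. Stirred 18 h, centrifuged 2 h at 3600 rpm. Concentration in each phase measured by LC-MS on a C18 column.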

[3] = system: MDA-MB-231; test: Induction of apoptosis in human MDA-MB-231 cells expressing p53 R280K mutant assessed fold increase in number of Annexin-V stained cells at 6 to 12 uM incubated for 24 hrs by AnnexinV-FITC and PI staining based flow cytometry relative to control; assay type: functional; settings: dose 6-12 µM; outline: as §1

SMILES | Activity [1] | logP [2] | fold change (FC) [3]
[Se]=C=NCCC12CC3CC(CC(C3)C1)C2 | Active | 4.05 | 
S=C=NCCCC12CC3CC(CC(C3)C1)C2 |  |  | 2

Reference: ChEMBL document CHEMBL5038582, “Adamantyl Isothiocyanates as Mutant p53 Rescuing Agents and Their Structure-Activity Relationships” (J Med Chem, 2021)
